ChEMBL document CHEMBL2057084, “Discovery of benzylisothioureas as potent divalent metal transporter 1 (DMT1) inhibitors” (Bioorg Med Chem Lett, 2012)

What was measured:
[1] = Apparent permeability across apical to basolateral side in human Caco2 cells; type: ADME, cell-based; conditions: Caco-2
Summary of the method: (§1)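 Caco-2 cell monolayers; apparent permeability measured in both directions (apical→basolateral and basolateral→apical); […].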

[2] = Apparent permeability across basolateral to apical side in human Caco2 cells; type: ADME, cell-based; conditions: Caco-2; summary of the method: as §1
[3] = Inhibition of human DMT1B-IRE expressed in CHO cells assessed as blockage of ferrous influx after 20 mins by calcein fluorescence quenching method; type: cell-based
Summary of the method: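 Calcein fluorescence quench assay for DMT1 (conditions detailed in supplementary data); IC50s are the average of at least two independent determinations.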

[4] = molecular target: T1, Natural resistance-associated macrophage protein 1 (Homo sapiens, UniProt P49279); assay: Inhibition of NRAMP1 expressed in CHO cells; type: cell-based
T1 sequence (P49279 whole entry): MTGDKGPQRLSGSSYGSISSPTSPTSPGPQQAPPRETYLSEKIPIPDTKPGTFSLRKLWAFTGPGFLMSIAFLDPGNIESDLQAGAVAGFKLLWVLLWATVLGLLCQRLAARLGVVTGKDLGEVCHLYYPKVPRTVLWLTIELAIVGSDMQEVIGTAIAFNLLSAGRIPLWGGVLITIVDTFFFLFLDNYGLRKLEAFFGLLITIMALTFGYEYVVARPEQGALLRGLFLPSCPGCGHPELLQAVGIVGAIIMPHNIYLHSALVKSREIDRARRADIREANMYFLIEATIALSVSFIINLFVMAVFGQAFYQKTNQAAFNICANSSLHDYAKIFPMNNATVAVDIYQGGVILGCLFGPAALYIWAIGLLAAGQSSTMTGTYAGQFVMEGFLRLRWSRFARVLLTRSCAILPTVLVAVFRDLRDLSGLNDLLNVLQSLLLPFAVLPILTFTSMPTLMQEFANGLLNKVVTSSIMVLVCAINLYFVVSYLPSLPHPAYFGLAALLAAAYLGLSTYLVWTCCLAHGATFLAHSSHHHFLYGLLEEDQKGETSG

Structure (SMILES) | Papp A→B [1] | Papp B→A [2] | IC50 [3] | IC50 [4]
Br.N=C(N)SCc1ccccc1Sc1ccc(F)cc1CSC(=N)N | 0.3 ×10⁻⁶ cm/s | 0.2 ×10⁻⁶ cm/s | 150 nM | > 10000 nM
Br.COc1ccc(Sc2ccc(F)cc2CSC(=N)N)c(CSC(=N)N)c1 | 2.4 ×10⁻⁶ cm/s | 2.4 ×10⁻⁶ cm/s | 530 nM | > 10000 nM
Br.N=C(N)SCc1cccc2c1sc1c(CSC(=N)N)c(Br)ccc12 | 1.3 ×10⁻⁶ cm/s | 0.2 ×10⁻⁶ cm/s | 750 nM | > 10000 nM
Br.N=C(N)SCc1c(Cl)ccc2c1oc1c(CSC(=N)N)c(Cl)ccc12 | < 0.1 ×10⁻⁶ cm/s | 0.4 ×10⁻⁶ cm/s | 270 nM | > 10000 nM
N=C(N)SCc1ccccc1C(=O)c1cc(Cl)ccc1CSC(=N)N | – | – | 5200 nM | > 10000 nM
N=C(N)SCc1cccc2c1-c1c(CSC(=N)N)cccc1C2=O | – | – | > 15000 nM | > 10000 nM
Br.N=C(N)SCc1ccccc1Sc1cc(F)ccc1CSC(=N)N | 0.3 ×10⁻⁶ cm/s | 0.2 ×10⁻⁶ cm/s | 510 nM | > 10000 nM
Cc1cccc(CSC(=N)N)c1Sc1ccccc1CSC(=N)N | – | – | 3770 nM | > 10000 nM
Br.N=C(N)SCc1c(Br)ccc2c1oc1c(CSC(=N)N)c(Br)ccc12 | 0.2 ×10⁻⁶ cm/s | 0.1 ×10⁻⁶ cm/s | 110 nM | > 10000 nM
Br.N=C(N)SCc1cc(F)cc2c1sc1c(CSC(=N)N)cc(Cl)cc12 | 0.5 ×10⁻⁶ cm/s | 0.2 ×10⁻⁶ cm/s | 40 nM | > 10000 nM
N=C(N)SCc1cccc2c1oc1c(CSC(=N)N)cc(F)cc12 | – | – | 20 nM | > 10000 nM
Br.N=C(N)SCc1cc(F)ccc1Oc1ccc(F)cc1CSC(=N)N | < 0.1 ×10⁻⁶ cm/s | 0.2 ×10⁻⁶ cm/s | 320 nM | > 10000 nM
Cc1cc(C)c(CSC(=N)N)c(C)c1CSC(=N)N | 0.9 ×10⁻⁶ cm/s | 1.2 ×10⁻⁶ cm/s | 290 nM | –
N=C(N)SCc1cc(F)ccc1Oc1ccc([N+](=O)[O-])cc1CSC(=N)N | – | – | 160 nM | > 10000 nM
Br.N=C(N)SCc1ccccc1C(=O)c1cc([N+](=O)[O-])ccc1CSC(=N)N | 0.1 ×10⁻⁶ cm/s | 0.7 ×10⁻⁶ cm/s | 370 nM | > 10000 nM
N=C(N)SCc1cccc2cc3cccc(CSC(=N)N)c3nc12 | 0.2 ×10⁻⁶ cm/s | 0.5 ×10⁻⁶ cm/s | 290 nM | > 10000 nM
Br.N=C(N)SCc1cccc2c1-c1c(CSC(=N)N)cccc1-2 | < 0.1 ×10⁻⁶ cm/s | 0.4 ×10⁻⁶ cm/s | 100 nM | > 10000 nM
N=C(N)SCc1ccccc1Sc1ccc(N)cc1CSC(=N)N | – | – | 910 nM | > 10000 nM
N=C(N)SCc1cccc2c1Oc1c(CSC(=N)N)cccc1S2 | – | – | 150 nM | > 10000 nM
Br.N=C(N)SCc1cccc2c1sc1c(CSC(=N)N)cccc12 | < 0.1 ×10⁻⁶ cm/s | < 0.1 ×10⁻⁶ cm/s | 260 nM | > 10000 nM
N=C(N)SCc1cccc2sc3cccc(CSC(=N)N)c3c12 | – | – | 5040 nM | > 10000 nM
Br.N=C(N)SCc1c(F)ccc2c1oc1c(CSC(=N)N)c(F)ccc12 | 5 ×10⁻⁶ cm/s | 1 ×10⁻⁶ cm/s | 90 nM | > 10000 nM
N=C(N)SCc1ccccc1C(=O)c1ccc(Cl)cc1CSC(=N)N | – | – | 2920 nM | > 10000 nM
Br.N=C(N)SCc1cc(F)ccc1Sc1cc(F)c(F)cc1CSC(=N)N | < 0.1 ×10⁻⁶ cm/s | 0.2 ×10⁻⁶ cm/s | 600 nM | > 10000 nM
